Data set [1] is described as follows: Volume of distribution at steady state in Sprague-Dawley rat at 5 mg/kg. It is filed as ADME, organism-based. Details: dose 5 mg/kg; call rule not given here. The note with it: in vivo, read-out: Vdss.
Data set [2] is described as follows: Oral bioavailability in Beagle dog at 2.5 mg/kg. It is filed as ADME, organism-based, Canis lupus familiaris. The note with it: in vivo.
The next data set concerns the target Cytochrome P450 2D6 (Homo sapiens, UniProt P10635). Put plainly: Inhibition of CYP2D6 in human liver microsomes. It is filed as ADME, Microsome. In general terms: Microsomes from liver hold many membrane-bound enzymes, among them those of drug oxidation.
Data set [3] is described as follows: Water solubility of compound at physiological pH. It is filed as physicochemical.
In another data set the target is Cytochrome P450 2E1 (Homo sapiens, UniProt P05181). As to the kind of experiment: Inhibition of CYP2E1 in human liver microsomes. It is filed as ADME, Microsome.
Sequence of Cytochrome P450 2E1 (P05181 whole entry): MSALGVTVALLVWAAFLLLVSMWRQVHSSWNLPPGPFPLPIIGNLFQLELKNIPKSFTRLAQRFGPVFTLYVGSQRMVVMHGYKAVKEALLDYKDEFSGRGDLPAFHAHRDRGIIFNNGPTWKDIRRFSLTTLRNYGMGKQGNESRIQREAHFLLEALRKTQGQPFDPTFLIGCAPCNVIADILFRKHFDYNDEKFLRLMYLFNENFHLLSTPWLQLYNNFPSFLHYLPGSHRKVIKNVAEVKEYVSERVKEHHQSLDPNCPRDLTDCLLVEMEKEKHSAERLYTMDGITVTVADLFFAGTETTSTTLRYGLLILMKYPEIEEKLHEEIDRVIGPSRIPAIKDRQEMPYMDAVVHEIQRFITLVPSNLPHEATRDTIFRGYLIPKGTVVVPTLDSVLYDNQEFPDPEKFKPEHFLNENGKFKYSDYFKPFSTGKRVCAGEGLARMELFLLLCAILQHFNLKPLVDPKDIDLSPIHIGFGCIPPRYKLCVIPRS
Data set [4] is described as follows: Protein binding in Beagle dog plasma at 5 uM. It is filed as ADME, cell-free, Canis lupus familiaris. The note with it: read-out: PPB (converted).
For data set [5], the system named is B16-F10. Put plainly: Potentiation of temozolomide-induced cytotoxicity against mouse B16F10 cells xenografted in C57BL/6 mouse assessed as growth inhibition at 12.5 mg/kg/day, po after 17 days relative to temozolomide monotherapy. It is filed as functional. In outline:
(§1)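 B16F10 syngeneic model: 6×10^4 cells in 50% matrigel injected sc into the flank of 6–8 week old female C57BL/6 mice (20 g), allocated to groups by injection order. Inhibitor given po bid days 6–11 at 1, 5 or 12.5 mg/kg/day; temozolomide 50 mg/kg/day po qd days 6–11. Tumor volume by caliper as L×W²/2; TGI versus temozolomide alone.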

The nature of data set [6]: Protein binding in Sprague-Dawley rat plasma at 5 uM. The following applies: read-out: PPB (converted). It is filed as ADME, cell-free.
Data set [7] deals with B16-F10. As to the kind of experiment: Antitumor activity against mouse B16F10 cells xenografted in C57BL/6 mouse assessed as growth inhibition at 12.5 mg/kg/day, po after 14 days relative to control. It is filed as functional.
Data set [8] in a line: Clearance in CD1 mouse at 10 mg/kg. It is filed as ADME, organism-based. Details: dose 10 mg/kg. The following applies: in vivo. The gist of the method:
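Mouse pharmacokinetics. Oral dose of 10 mg/kg in 2.5% EtOH, 1 drop Tween-80 and 25% PEG400 in PBS. Intravenous dose of 3 mg/kg in 2.5% EtOH, 5% DMSO, 1 drop Tween-80 and 25% PEG400 in PBS.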

For data set [9], the system named is MX1. Put plainly: Potentiation of carboplatin-induced cytotoxicity against human MX1 cells xenografted in SCID mouse assessed as growth inhibition at 25 mg/kg/day, sc osmotic minipump after 42 days relative to carboplatin monotherapy. It is filed as functional. The note with it: route subcutaneous. In outline:
(§2)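 MX-1 xenograft: 0.2 cc of 1:10 tumor brei injected sc into the flank of female SCID mice on day 0; size-matched on day 15, 10 mice/group. Inhibitor 1–50 mg/kg/day by sc osmotic minipump for 14 days from day 18; carboplatin 10 mg/kg ip on days 20, 24 and 28. Caliper volumes as L×W²/2; TGI relative to carboplatin alone.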

Data set [10] in a line: Cmax in CD1 mouse at 10 mg/kg, po. The following applies: in vivo. Further details: dose 10 mg/kg, route oral. It is filed as ADME, organism-based. The gist of the method: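 Mouse PK: oral dose 10 mg/kg in 2.5% EtOH, 1 drop Tween-80, 25% PEG400 in PBS; iv dose 3 mg/kg in 2.5% EtOH, 5% DMSO, 1 drop Tween-80, 25% PEG400 in PBS. Oral bioavailability, iv half-life, oral AUC and Cmax derived from plasma profiles.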

Data set [11] relates to MX1. Put plainly: Potentiation of carboplatin-induced cytotoxicity against human MX1 cells xenografted in SCID mouse assessed as growth inhibition at 50 mg/kg/day, sc osmotic minipump after 42 days relative to carboplatin monotherapy. It is filed as functional. The following applies: route subcutaneous. The gist of the method: as §2
On the technique in general: In xenograft studies the graft and the host belong to different species.

The subject of data set [12] is MX1. As to the kind of experiment: Potentiation of cyclophosphamide-induced cytotoxicity against human MX1 cells xenografted in SCID mouse assessed as growth inhibition at 12.5 mg/kg/day, sc osmotic minipump after 48 days relative to cyclophosphamide monotherapy. It is filed as functional. The note with it: route subcutaneous. The gist of the method: (§3)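 Female SCID mice bearing sc MX-1 brei (0.2 cc of 1:10, day 0), size-matched on day 15, 10 per group. Inhibitor 5, 12.5 or 25 mg/kg/day by sc osmotic minipump for 14 days from day 18; cyclophosphamide 12.5 mg/kg ip on days 20, 24 and 28. Volumes from caliper L×W²/2; TGI versus cyclophosphamide alone.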

The test system of data set [13] is MX1. Put plainly: Potentiation of carboplatin-induced cytotoxicity against human MX1 cells xenografted in SCID mouse assessed as growth inhibition at 5 mg/kg/day, sc osmotic minipump after 42 days relative to carboplatin monotherapy. It is filed as functional. The following applies: route subcutaneous. The gist of the method: as §2
Data set [14] has as its system B16-F10. Put plainly: Potentiation of temozolomide-induced cytotoxicity against mouse B16F10 cells xenografted in C57BL/6 mouse assessed as growth inhibition at 1 mg/kg/day, po after 17 days relative to temozolomide monotherapy. It is filed as functional. The gist of the method: as §1
The subject of data set [15] is MX1. Put plainly: Potentiation of cyclophosphamide-induced cytotoxicity against human MX1 cells xenografted in SCID mouse assessed as growth inhibition at 25 mg/kg/day, sc osmotic minipump after 48 days relative to cyclophosphamide monotherapy. It is filed as functional. The note with it: route subcutaneous. The gist of the method: as §3
A short description of data set [16]: Cmax in cynomolgus monkey at 2.5 mg/kg, po. It is filed as ADME, organism-based, Macaca fascicularis. Further details: dose 2.5 mg/kg, route oral. The note with it: in vivo.
The test system of data set [17] is MX1. As to the kind of experiment: Potentiation of carboplatin-induced cytotoxicity against human MX1 cells xenografted in SCID mouse assessed as growth inhibition at 12.5 mg/kg/day, sc osmotic minipump after 42 days relative to carboplatin monotherapy. It is filed as functional. The note with it: route subcutaneous. The gist of the method: as §2
Data set [18] can be described thus: Volume of distribution at steady state in Beagle dog at 2.5 mg/kg. Details: dose 2.5 mg/kg. The note with it: in vivo, read-out: Vdss. It is filed as ADME, organism-based, Canis lupus familiaris.

Sequence of Cytochrome P450 2D6 (P10635 whole entry): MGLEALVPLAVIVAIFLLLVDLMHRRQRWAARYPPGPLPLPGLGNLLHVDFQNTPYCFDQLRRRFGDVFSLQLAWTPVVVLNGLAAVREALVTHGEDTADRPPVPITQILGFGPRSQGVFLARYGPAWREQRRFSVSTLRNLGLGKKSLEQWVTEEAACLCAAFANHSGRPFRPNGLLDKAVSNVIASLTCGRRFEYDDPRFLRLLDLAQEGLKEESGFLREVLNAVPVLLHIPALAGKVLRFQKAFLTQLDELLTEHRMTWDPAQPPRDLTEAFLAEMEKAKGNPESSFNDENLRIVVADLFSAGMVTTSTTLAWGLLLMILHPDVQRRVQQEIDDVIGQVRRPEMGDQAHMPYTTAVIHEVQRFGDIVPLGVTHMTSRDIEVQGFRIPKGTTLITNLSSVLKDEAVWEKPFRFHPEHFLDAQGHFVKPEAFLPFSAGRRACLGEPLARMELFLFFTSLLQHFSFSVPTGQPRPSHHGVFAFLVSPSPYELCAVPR

The term bioavailability denotes dose-corrected exposure relative to a reference, in per cent. As a reminder, the solubility is the concentration that dissolves in the medium under given conditions. Broadly, the TGI is how far tumour growth fell short of that in controls. A word on the clearance: it is the rate of elimination divided by the concentration. In general, Cmax refers to the peak of the concentration-time curve. With `C[C@]1(c2nc3c(C(N)=O)cccc3[nH]2)CCCN1` [VELIPARIB], the Vd in data set [1] came out at 3.6 L/kg; in data set [18], 2.2 L/kg. In data set [2], this molecule yielded a bioavailability of 72%. The Activity result at Cytochrome P450 2D6 and at Cytochrome P450 2E1 was “Not Active” each time. Further, the solubility in data set [3] was greater than 5 mg/mL. The fraction unbound at 5 µM in data set [4] and in [6] was 0.59 each time. Moreover, the TGI in the data set with B16-F10 [5] was 64%; in the data set on B16-F10 [7] it was 28%; in the data set with MX1 [9], 78%; with MX1 [11], 91%; in the data set with MX1 [12] it was 33%; in the data set with MX1 [13], 17%. Further, the TGI in the data set on B16-F10 [14] was 43%; with MX1 [15], 61%; in the data set on MX1 [17], 58%. Besides, in data set [8], the clearance was 4.1 L/h/kg. The Cmax in data set [10] was 1.6 µg/mL; in [16] it was 0.3 µg/mL.

For the origin of these results see ChEMBL document CHEMBL1139389, “Discovery of the Poly(ADP-ribose) polymerase (PARP) inhibitor 2-[(R)-2-methylpyrrolidin-2-yl]-1H-benzimidazole-4-carboxamide (ABT-888) for the treatment of cancer” (J Med Chem, 2009).
